Here are results for 11 molecules from PubChem BioAssay.

Molecules are shown by their SMILES. Activity calls are given as the source filed them.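 The calls were made as follows, unless noted: active = inhibition above 20% together with a positive visual image hit; inconclusive = visual image hit but inhibition not above 20%; inactive = no visual image hit.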

Experiment [1] is described as follows: inhibitors of TNFa-induced NFkB p65 translocation, primary screen, imaging, HUVEC, MLSMR starter and 10KST1 sets (AID 438).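 Also: compound added about 3h40 before a 20 min TNFalpha stimulation.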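 As to inhibition: signal is the nuclear over cytoplasmic p65 intensity ratio per well.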 Particulars: HUVEC TNFa-induced p65 nuclear translocation; cell count: measured here: nuclei count (cytotoxicity indicator), at 2.08 µM; inhibition: at 2 µM, stronger effect = higher value, 0% TNFa-plus-vehicle, 100% no-TNFa wells.
Experiment [2] in a line: inhibitors of E-selectin induction by TNFa, primary screen, imaging, HUVEC, immunofluorescence, MLSMR starter and 10KST1 sets (AID 487;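 active = visually confirmed hit in the image check and inhibition above 20%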;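 as to inhibition: signal is fraction of cell area covered by stained E-selectin grains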;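 as to nuclei count: 100% = median nuclei count of all wells on the same plate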). Particulars: HUVEC TNFalpha-induced E-selectin immunofluorescence imaging, at 2 µM; inhibition: stronger effect = higher value; nuclei count: measured here: cell number, toxicity.
A short description of experiment [3]: DUSP6 inhibitors restoring Erk phosphorylation by chemical complementation, primary imaging in DUSP6-transfected HeLa (AID 609;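 active = compounds giving at least 50% inhibition in the cell-based MKP-3 phosphatase rescue imaging test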;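 as to inhibition: phospho-Erk level distribution per well compared with pooled transfected vehicle control wells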). Particulars: HeLa MKP-3 transfected, phospho-Erk imaging KS statistic, at 10 µM, cells stimulated with TPA for 15 min.
Experiment [4] addresses Dual specificity protein phosphatase 6 (Homo sapiens) (UniProt Q16828). The description is as above. Particulars: HeLa MKP-3 transfected, phospho-Erk imaging KS statistic; at 10 µM; stronger effect = higher value; cells stimulated with TPA for 15 min.
Experiment [5] concerns the target Voltage-gated potassium channel subunit beta-2 (Rattus norvegicus) (UniProt P62483). As to the kind of experiment: KvBeta enzyme negative modulators, primary screen, biochemical, NADPH fluorescence (AID 622;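 active = fluorescence slope higher than the sample average by over 3 SD, cut at about -0.22 in these data, passing the limit was not always enough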;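 also: slope of raw intensity against log time taken from 70 to 1610 s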). Particulars: recombinant KvBeta, 4-cyanobenzaldehyde reduction, at 10 µM, stronger effect = higher value.
For experiment [6] the target is unchanged. Briefly: KvBeta positive modulators, primary screen, biochemical, NADPH fluorescence (AID 623;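 active = NADPH fluorescence slope more negative than the mean of all samples by about 3 SD, 99.7% confidence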;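 also: fluorescence intensity change per second fitted from 20 to 320 s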). Particulars: Recombinant KvBeta, NADPH fluorescence decrease slope, 10 min; at 10 µM; stronger effect = lower value.
For experiment [7], the target named is Alpha-2C adrenergic receptor (Homo sapiens) (UniProt P18825). Briefly: modulators of alpha2C/GIRK thallium flux, primary screen, cell-based, HEK293 alpha2C/GIRK1/2 (AID 624;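 active = fluorescence slope after compound addition differing from the mean of all screened samples at 99.7% confidence, in either direction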;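 also: slope of fluorescence ratio to pre-addition baseline per second over 15 to 24 s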). Particulars: thallium flux BTC fluorescence, at 10 µM, actives lie on both sides.
Chain of Alpha-2C adrenergic receptor (Homo sapiens) (P18825 whole entry, looked up): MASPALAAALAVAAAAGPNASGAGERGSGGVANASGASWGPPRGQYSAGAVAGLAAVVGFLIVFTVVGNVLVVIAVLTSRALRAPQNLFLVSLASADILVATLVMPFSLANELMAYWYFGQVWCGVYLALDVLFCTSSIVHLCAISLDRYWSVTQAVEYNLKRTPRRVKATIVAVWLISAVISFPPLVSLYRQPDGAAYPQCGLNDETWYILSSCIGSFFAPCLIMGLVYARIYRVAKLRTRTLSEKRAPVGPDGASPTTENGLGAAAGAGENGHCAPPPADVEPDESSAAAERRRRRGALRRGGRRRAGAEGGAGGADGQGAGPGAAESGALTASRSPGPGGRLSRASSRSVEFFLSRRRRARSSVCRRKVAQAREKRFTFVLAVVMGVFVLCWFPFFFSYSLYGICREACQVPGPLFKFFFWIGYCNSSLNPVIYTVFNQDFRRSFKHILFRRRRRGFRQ
Experiment [8] can be described thus: inhibitors of larval lipid processing in zebrafish, primary screen, whole organism, PED6 fluorescence, gall bladder and intestine (AID 686;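 active = a full or partial loss of lipid-probe fluorescence in the fish gall bladder, intestine or both, judged by eye; inactive = no fluorescence loss, or compound toxic to the fish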;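 also: larvae 5 to 7 days old with five fish per well; signal comes from phospholipase A2 cleavage of quenched PED6 carried via bile; overnight exposure to compound and PED6 before scoring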). Particulars: Zebrafish larvae PED6 lipid processing, fluorescence scoring; screened at 20 µM (by protocol). A digest of the protocol:
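Also added: quenched phospholipase substrate PED6, 100 nM final, ingested by larvae; System: zebrafish larvae, 5-7 d; Quantity: 5 larvae per well; Compound: 20 µM single dose; Schedule: overnight compound and PED6 incubation; Read-out: visual per-well fluorescence inhibition score; Measured by: By-eye fluorescence microscopy; Medium: E3.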

Experiment [9] in a line: inhibitors of Chlamydomonas gravitaxis, primary screen, whole organism, Chlamydomonas reinhardtii, WT vs cilia-less mutant, absorbance, 96-well (AID 463189;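 active = inhibition at or above 50% relative to wild type and mutant plate controls; inactive = inhibition below 50%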;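 also: 0% = wild type cc124 cells in DMSO and 100% = ciliumless bld1 mutant cells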). Particulars: OD600 absorbance, 2 days, at 10 µM, stronger effect = higher value.
Setting [10] is: measured here: cell density z-score.
Where [11] appears, read: measured here: nuclear c-Myc green intensity z-score.
Where [12] appears, read: measured here: nuclear pErk red intensity z-score, stronger effect = higher value.

Chain of Voltage-gated potassium channel subunit beta-2 (Rattus norvegicus) (P62483 whole entry, looked up): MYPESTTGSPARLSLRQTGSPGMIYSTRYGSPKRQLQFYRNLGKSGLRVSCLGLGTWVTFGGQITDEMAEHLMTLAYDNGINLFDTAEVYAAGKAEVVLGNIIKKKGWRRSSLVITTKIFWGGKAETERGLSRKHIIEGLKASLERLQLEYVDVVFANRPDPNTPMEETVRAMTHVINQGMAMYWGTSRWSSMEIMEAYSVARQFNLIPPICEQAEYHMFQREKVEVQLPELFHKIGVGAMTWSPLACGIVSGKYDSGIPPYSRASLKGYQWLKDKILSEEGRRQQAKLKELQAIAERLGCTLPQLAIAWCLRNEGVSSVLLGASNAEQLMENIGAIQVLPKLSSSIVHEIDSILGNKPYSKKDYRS
Chain of Dual specificity protein phosphatase 6 (Homo sapiens) (Q16828 whole entry, looked up): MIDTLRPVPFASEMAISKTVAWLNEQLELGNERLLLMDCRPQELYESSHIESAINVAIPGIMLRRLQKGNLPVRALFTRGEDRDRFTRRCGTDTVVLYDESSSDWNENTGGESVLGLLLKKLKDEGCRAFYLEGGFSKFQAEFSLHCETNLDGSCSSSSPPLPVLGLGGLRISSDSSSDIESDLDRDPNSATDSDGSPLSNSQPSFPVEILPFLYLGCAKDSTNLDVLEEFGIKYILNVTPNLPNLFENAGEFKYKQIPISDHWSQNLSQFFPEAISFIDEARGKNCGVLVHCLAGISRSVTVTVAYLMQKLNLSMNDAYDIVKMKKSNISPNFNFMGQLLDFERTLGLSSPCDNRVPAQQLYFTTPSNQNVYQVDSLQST

In general, inhibition refers to the relative decrease from the control value, in per cent. As to `Cc1ccc2[nH]c3c(NCCN4CCOCC4)ncnc3c2c1`, in [1], the cell count amounted to 558. For the same molecule, the inhibition in [1] is -21.5% (inactive); in [2], -90.3% (inactive); in experiment [4], -6.06% (inactive); in experiment [9], 2.83% (inactive). This molecule also registered a nuclei count in experiment [2] of 160%. Further, the z-score in experiment [3] (setting [10]) was -2.07; in experiment [3] (setting [11]), -0.295; in experiment [3] (setting [12]), -0.0856. In addition, the fluorescence slope in experiment [5] is -0.475 (inactive). The NADPH fluorescence slope in [6] was -5.9e-05 (inactive). Further, in [7], the slope was 0.00484 (inactive). Moreover, the molecule was classed as inactive in experiment [8].
`Cc1nc2c(=O)n(C)c(=O)[nH]c2n1Cc1ccccc1`: the cell count in experiment [1] was found to be 465. Also, the inhibition in experiment [1] is 3.5% (inactive); in [2], -59.5% (inactive); in experiment [4], -4.7% (inactive); in experiment [9], -5.62% (inactive). Further, in experiment [2], the nuclei count was found to be 153%. The z-score in experiment [3] (setting [10]) turned out to be 0.739; in [3] (setting [11]), 0.0972; in [3] (setting [12]) it was 1.29. The fluorescence slope in experiment [5] is -0.394 (inactive). Also, in experiment [6], the NADPH fluorescence slope was -4.2e-05 (inactive). Moreover, in experiment [7], the slope was 0.00601 (inactive). In experiment [8], the result was inactive.
As for `COc1ccc(-c2nn3c(-c4ccccn4)nnc3s2)cc1OC`, the cell count in [1] is 638. Moreover, the inhibition in experiment [1] was -8.9% (inactive); in experiment [2], 36.9% (inactive); in experiment [4], -2.47% (inactive); in [9], 22% (inactive). In [2], this molecule registered a nuclei count of 169%. In addition, the z-score in experiment [3] (setting [10]) was 0.845; in experiment [3] (setting [11]) it was -0.297; in experiment [3] (setting [12]), -0.421. Moreover, the fluorescence slope in experiment [5] is -0.407 (inactive). For the same molecule, in [6], the NADPH fluorescence slope was -0.000141 (inactive). Also, the slope in experiment [7] is 0.00665 (inactive). For the same molecule, the call in experiment [8] was inactive.
As to `COc1ccc(Cl)cc1N=Cc1c(O)cc(C)oc1=O`, the cell count in experiment [1] was 347. The inhibition in experiment [1] was -4.9% (inactive); in experiment [2], -136% (inactive); in experiment [4], 12.3% (inactive); in experiment [9], 16.9% (inactive). Besides, the nuclei count in experiment [2] came out at 189%. Further, the z-score in [3] (setting [10]) was 0.57; in experiment [3] (setting [11]), -0.693; in experiment [3] (setting [12]), 0.874. For the same molecule, the fluorescence slope in [5] was -0.415 (inactive). In addition, the NADPH fluorescence slope in [6] was -0.0002 (inactive). Moreover, in experiment [7], the slope was 0.00387 (inactive). In [8], the call was inactive.
With `CCOc1ccc(C2/C(=C(/O)c3ccc(F)cc3)C(=O)C(=O)N2CCCN(C)C)cc1` (stereo not drawn), the cell count in experiment [1] is 564. The inhibition in experiment [1] is -4.5% (inactive); in [2], -17% (inactive); in experiment [4], -1.12% (inactive); in experiment [9] it was -0.349% (inactive). This molecule also gave a nuclei count in [2] of 186%. Besides, the z-score in experiment [3] (setting [10]) was -0.359; in experiment [3] (setting [11]), 0.0868; in experiment [3] (setting [12]), -0.309. The fluorescence slope in experiment [5] was -0.388 (inactive). In addition, in experiment [6], the NADPH fluorescence slope was -3e-05 (inactive). The slope in [7] is 0.00504 (inactive). In addition, the result in [8] was inactive.
`O=C(O)C(Cc1c[nH]c2ccccc12)NS(=O)(=O)c1cccc2nsnc12` (stereo not drawn): the cell count in experiment [1] worked out at 564. Also, the inhibition in experiment [1] was -1.2% (inactive); in experiment [2], -96.3% (inactive); in [4], 19.1% (inactive); in experiment [9], -3.63% (inactive). Also, the nuclei count in experiment [2] came out at 160%. For the same molecule, the results for the z-score in experiment [3] (setting [10]), in experiment [3] (setting [11]) and in [3] (setting [12]) were -0.832, -0.134 and 0.46, respectively. Also, the fluorescence slope in [5] is -0.487 (inactive). Also, the NADPH fluorescence slope in experiment [6] is -5.5e-05 (inactive). The slope in [7] was 0.00789 (inactive). Besides, the outcome in [8] was inactive.
Turning to `COCCN(C(=O)Nc1ccccc1)c1ccccc1C`, the cell count in experiment [1] came out at 443. Also, the inhibition was -5.7% (inactive) in [1], -107% (inactive) in [2], -3.95% (inactive) in experiment [4] and -5.98% (inactive) in experiment [9]. In experiment [2], the nuclei count worked out at 186%. For the same molecule, the z-score in experiment [3] (setting [10]) was -1.02; in experiment [3] (setting [11]), -0.17; in experiment [3] (setting [12]) it was -0.3. In addition, in experiment [5], the fluorescence slope is -0.32 (inactive). Also, in experiment [6], the NADPH fluorescence slope was 6.1e-06 (inactive). Besides, the slope in [7] is 0.00472 (inactive). Further, the molecule was called inactive in experiment [8].
Turning to `CN1CCN(CCCCC(=O)c2ccccc2)CC1`, the cell count in [1] came out at 600. The inhibition in experiment [1] is -9.1% (inactive); in [2], 14.9% (inactive); in [4], -6.06% (inactive); in [9], 68.4% (active). This molecule gave a nuclei count in experiment [2] of 183%. Further, the z-score is 0.5 in experiment [3] (setting [10]), -1.07 in [3] (setting [11]) and -0.798 in experiment [3] (setting [12]). In experiment [5], the fluorescence slope is -0.397 (inactive). The NADPH fluorescence slope in experiment [6] is 1.3e-06 (inactive). Besides, in [7], the slope was 0.00562 (inactive). For the same molecule, the result in [8] was inactive.
Regarding `O=C(N(c1ccccc1)c1ccccc1)n1ccnc1`, the cell count in experiment [1] is 543. Also, the inhibition in [1] was -15.7% (inactive); in experiment [2], -71.5% (inactive); in experiment [4] it was -11.5% (inactive); in [9] it was -0.901% (inactive). In addition, the nuclei count in experiment [2] was determined as 169%. Also, the z-score in experiment [3] (setting [10]) is -1.35; in [3] (setting [11]), -0.0585; in experiment [3] (setting [12]) it was 1.08. The fluorescence slope in experiment [5] is -0.487 (inactive). Besides, the NADPH fluorescence slope in experiment [6] was -5.7e-05 (inactive). Besides, the slope in experiment [7] was 0.00471 (inactive). Besides, the molecule was called inactive in [8].
On to `COc1cc2c(C(=O)N3CCN(c4ccccc4)CC3)c(C)oc2cc1Br`, for which the cell count in [1] was 539. Moreover, the inhibition in [1] was -0.9% (inactive); in experiment [2], -65.1% (inactive); in experiment [4], 10.5% (inactive); in experiment [9], 1.23% (inactive). This molecule registered a nuclei count in [2] of 139%. In addition, the figures for the z-score in [3] (setting [10]), in experiment [3] (setting [11]) and in [3] (setting [12]) were 1.72, -0.592 and -0.944, respectively. The fluorescence slope in experiment [5] is -0.532 (inactive). The NADPH fluorescence slope in experiment [6] was -2.7e-05 (inactive). Moreover, the slope in experiment [7] was 0.00643 (inactive). Besides, in experiment [8], the molecule was called inactive.
Consider `CN1CCc2c(sc3ncn4nc(-c5ccccc5O)nc4c23)C1`, for which the cell count in experiment [1] was determined as 519. The inhibition is -12.5% (inactive) in experiment [1], -51.6% (inactive) in experiment [2], 9.39% (inactive) in [4] and 87% (active) in experiment [9]. The same molecule registered a nuclei count in experiment [2] of 125%. Also, the z-score in experiment [3] (setting [10]) was 0.947; in [3] (setting [11]), -1.25; in experiment [3] (setting [12]) it was 0.576. The fluorescence slope in experiment [5] was -0.472 (inactive). Besides, in [6], the NADPH fluorescence slope is -0.000226 (inactive). In experiment [7], the slope is 0.00542 (inactive). Besides, the outcome in experiment [8] was inactive.
